Measured values: ChEMBL document CHEMBL4834426, “Antimalarial Benzimidazole Derivatives Incorporating Phenolic Mannich Base Side Chains Inhibit Microtubule and Hemozoin Formation: Structure-Activity Relationship and In Vivo Oral Efficacy Studies” (J Med Chem, 2021)
In brackets after ≈: the same amount, converted by molar mass. Activity calls are given as the source filed them. No cut-off for these calls is given here.

Tests used:
[1] = Resistance index, ratio of IC50 for antimalarial activity against asexual blood stage multi drug-resistant Plasmodium falciparum K1 to IC50 for antimalarial activity against asexual blood stage drug-sensitive Plasmodium falciparum NF54; type: functional
Outline: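 Resistance index is IC₅₀(K1)/IC₅₀(NF54). Both IC₅₀s came from the [³H]-hypoxanthine incorporation assay, as means of ≥2 independent experiments.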

[2] = test system: Plasmodium falciparum; test: Antiplasmodial activity against […] Plasmodium falciparum NF54 early gametocytes transfected with GFP-Luc […] at 5 uM incubated for 48 hrs by microscopy based luciferase reporter gene assay relative to control; type: functional
Outline: (§1)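 NF54-Pfs16-GFP-Luc gametocytes, assays set up day 5 (early, stage II/III) or day 10 (late, stage IV/V). Culture at 2−3% gametocytemia, 1.5% hematocrit, 48 h drug exposure at 37 °C under 90% N₂/5% O₂/5% CO₂. Lysates mixed with luciferin; bioluminescence read with 10 s integration. Dual-point: one biological repeat in technical triplicate. Methylene blue (5 μM) reference.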

[3] = test system: Plasmodium falciparum; test: Antimalarial activity against asexual blood stage multi drug-resistant Plasmodium falciparum K1 infected in erythrocytes assessed as reduction in parasitemia incubated up to 72 hrs by [3H]hypoxanthine incorporation assay; type: functional, organism-based
Outline: (§2)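 [³H]-Hypoxanthine incorporation assay (modified) on asexual blood-stage P. falciparum in vitro. IC₅₀ values are means of ≥2 independent experiments.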

[4] = Metabolic stability in mouse liver microsomes assessed as compound remaining at 1 uM incubated for 30 mins by LC-MS/MS analysis; type: ADME, Microsome; conditions: read-out: Stabilty
Outline: (§3)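 Single-point design: 1 μM compound with 0.4 mg/mL liver microsomes in 0.1 M phosphate buffer pH 7.4 for 30 min. Quenched with ice-cold acetonitrile containing carbamazepine internal standard, centrifuged, analyzed by LC−MS/MS. Percent remaining from internal-standard-corrected peak areas at 30 min versus 0 min. Propranolol, midazolam and MMV390048 as controls.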

[5] = test system: Plasmodium berghei; test: Antimalarial activity against GFP-transfected Plasmodium berghei ANKA infected in NMRI mouse model assessed as reduction in parasitemia at 50 mg/kg, po dosed 4 times relative to control; type: functional; design: scale not given: the % may be the effect or the level left
Outline: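 Mice (n = 3) infected with GFP-transfected P. berghei ANKA. Compound in 70% Tween-80/30% ethanol, diluted 10-fold in water, given orally at 4, 24, 48 and 72 h post-infection. Blood taken day 4 (96 h); parasitemia by flow cytometry, detection limit 0.1%. Activity = difference in mean % parasitemia between control and treated, as % of control.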

[6] = test system: Plasmodium falciparum; test: Antiplasmodial activity against […] Plasmodium falciparum NF54 late gametocytes transfected with GFP-Luc […] at 5 uM incubated for 48 hrs by microscopy based luciferase reporter gene assay relative to control; type: functional; outline: as §1
[7] = Selectivity index, ratio of IC50 for Cytotoxicity against CHO cells assessed as inhibition of cell viability by MTT assay to IC50 for antimalarial activity against asexual blood stage Plasmodium falciparum NF54 assessed as reduction in parasitemia incubated up to 72 hrs by [3H]hypoxanthine incorporation assay; type: toxicity, cell-based; conditions: hamster, read-out: Selectivity Index
Outline: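 Selectivity index is IC₅₀(CHO)/IC₅₀(NF54). […] IC₅₀ came from nonlinear dose-response fitting. Parasite IC₅₀ came from the [³H]-hypoxanthine assay.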

[8] = test system: CHO; test: Cytotoxicity against CHO cells assessed as inhibition of cell viability by MTT assay; type: cell-based; conditions: Cricetulus griseus
[9] = Metabolic stability in rat liver microsomes assessed as compound remaining at 1 uM incubated for 30 mins by LC-MS/MS analysis; type: ADME, Microsome; conditions: read-out: Stabilty; outline: as §3
[10] = Metabolic stability in human liver microsomes assessed as compound remaining at 1 uM incubated for 30 mins by LC-MS/MS analysis; type: ADME, Microsome; conditions: read-out: Stabilty; outline: as §3
[11] = test system: Plasmodium falciparum; test: Antiplasmodial activity against […] Plasmodium falciparum NF54 early gametocytes transfected with GFP-Luc […] at 1 uM incubated for 48 hrs by microscopy based luciferase reporter gene assay relative to control; type: functional; outline: as §1
[12] = test system: Plasmodium falciparum; test: Antimalarial activity against asexual blood stage drug-sensitive Plasmodium falciparum NF54 infected in erythrocytes assessed as reduction in parasitemia incubated up to 72 hrs by [3H]hypoxanthine incorporation assay; type: functional, organism-based; outline: as §2
[13] = test system: Plasmodium falciparum; test: Antiplasmodial activity against […] Plasmodium falciparum NF54 early gametocytes transfected with GFP-Luc […] incubated for 48 hrs by microscopy based luciferase reporter gene assay relative to control; type: functional, organism-based; conditions: NF54, 48 h
Outline: (§4)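 Transgenic NF54-Pfs16-GFP-Luc gametocytes, read by luciferase reporter. Early assays were set up on day 5 (50% stage II/50% stage III) and late assays on day 10 (40% stage IV/60% stage V). Luciferin was added to lysates at room temperature and bioluminescence read. Methylene blue (5 μM) was the reference. Single-point screens at 1 and 5 μM used n=1 in technical triplicate. IC₅₀ came from a normalized nonlinear fit, n≥3 in triplicate.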

[14] = test system: Plasmodium falciparum; test: Antiplasmodial activity against […] Plasmodium falciparum NF54 late gametocytes transfected with GFP-Luc […] at 1 uM incubated for 48 hrs by microscopy based luciferase reporter gene assay relative to control; type: functional; outline: as §1
[15] = Kinetic solubility of the compound in pH 6.5 incubated for 24 hrs by HPLC-DAD analysis; type: physicochemical; conditions: buffer, read-out: Kinetic_solubility
Outline: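 Miniaturized shake-flask method. 10 mM DMSO stock dried down, phosphate buffer pH 6.5 added, shaken 24 h at 25 °C. Centrifuged 3500g for 15 min; supernatant analyzed by HPLC-DAD against 10−220 μM DMSO calibration curve. Reserpine, hydrocortisone and MMV390048 as controls.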

[16] = Inhibition of tubulin polymerization in asexual blood stage Plasmodium falciparum NF54
[17] = test system: Plasmodium falciparum NF54; test: Inhibition of tubulin polymerization in […] Plasmodium falciparum NF54 early gametocytes at 2400 nM incubated for 24 hrs by tubulin tracker Oregon Green staining method
Outline: (§5)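 Treatment at 600 nM for asexual parasites (~1% parasitemia, 5% hematocrit, sorbitol-synchronized rings) or 2400 nM for early gametocytes (~2% gametocytemia, 2% hematocrit, 20% I/60% II/20% III). 24 h at 37 °C, 90% N₂/5% CO₂/5% O₂, DMSO <0.1%. Stained with 250 nM Tubulin Tracker Oregon Green 488 for 30 min and Hoechst (100 nM) for 10 min. PBS-washed, imaged live by confocal microscopy. Colchicine (20 μM) positive control.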

[18] = test system: Hemozoin; test: Inhibition of Beta-hematin in early ring stage Plasmodium falciparum parasitized red blood cells assessed as hemozoin formation formation after 32 hrs by Giemsa staining based haemocytometric counting method
[19] = test system: Plasmodium falciparum NF54; test: Inhibition of tubulin polymerization in asexual stage (I) Plasmodium falciparum NF54 early gametocytes at 2400 nM incubated for 24 hrs by tubulin tracker Oregon Green staining method; outline: as §5
[20] = test system: Hemozoin; test: Inhibition of beta-hematin formation […] incubated for 5 hrs by NP40 detergent-mediated assay
Outline: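 Cell-free β-hematin formation assay in NP-40 (305.5 μM) lipid-mimic medium. Compounds from 20 mM stock serially diluted across wells, in duplicate. Hematin suspended in 1 M acetate buffer pH 4.8; plates incubated ~5 h at 37 °C. Then pyridine solution (with HEPES pH 7.4) and acetone added; absorbance at 405 nm. IC₅₀ by curve fit.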

[21] = test system: Plasmodium falciparum NF54; test: Inhibition of tubulin polymerization in asexual stage (II) Plasmodium falciparum NF54 early gametocytes at 2400 nM incubated for 24 hrs by tubulin tracker Oregon Green staining method; outline: as §5
[22] = test system: Plasmodium falciparum NF54; test: Inhibition of tubulin polymerization in asexual blood stage Plasmodium falciparum NF54 at 600 nM incubated for 24 hrs by tubulin tracker Oregon Green staining method; outline: as §5
[23] = test system: Plasmodium falciparum; test: Antiplasmodial activity against […] Plasmodium falciparum NF54 late gametocytes transfected with GFP-Luc […] incubated for 48 hrs by microscopy based luciferase reporter gene assay relative to control; type: functional, organism-based; conditions: NF54, 48 h; outline: as §4

Row | SMILES | Ratio IC50 [1] | inhibition at 5 µM [2] | IC50 [3] | remaining at 0.5 h, 1 µM [4] | Activity [5] | inhibition at 5 µM [6] | selectivity ratio at 72 h [7] | IC50 [8] | remaining at 0.5 h, 1 µM [9] | remaining at 0.5 h, 1 µM [10] | inhibition at 1 µM [11] | IC50 [12] | IC50 [13] | inhibition at 1 µM [14] | solubility kinetic at 24 h [15] | IC50 [16] | IC50 [23] | other results
1 | CC(C)(C)NCc1cc(Cl)cc(Nc2nc3cc(F)c(F)cc3n2Cc2ccc(C(F)(F)F)cc2)c1O | 0.47 | 70% | 90 nM | 94% | <40% | 1% | > 263 | > 50000 nM | 94% | 89% | 14% | 190 nM | 690 nM | 31% | < 5 µM | – | – | –
2 | COC(=O)Nc1nc2cc(C(=O)c3cccs3)ccc2[nH]1 [NOCODAZOLE] | – | – | – | – | – | – | – | – | – | – | – | – | – | – | – | 17000 nM | – | –
3 | Cc1cc(CNC(C)(C)C)c(O)c(Nc2nc3ccccc3n2Cc2ccc(C(F)(F)F)cc2)c1 | 0.58 | 96% | 230 nM | 62% | <40% | 62% | 75.1 | 30000 nM | 41% | 99% | 45% | 400 nM | 920 nM | 0% | 50 µM (≈ 24.1 µg/mL) | – | – | –
4 | CCNCc1cc(Cl)cc(Nc2nc3ccccc3[nH]2)c1O | 2.93 | 23% | 880 nM | 97% | <40% | 31% | > 166 | > 50000 nM | 98% | 93% | 0% | 300 nM | – | 0% | 200 µM (≈ 63.4 µg/mL) | – | – | inhibition [17]: Active; Activity [18]: Active; inhibition [19]: inactive; IC50 [20]: 12700 nM; inhibition [21]: Active; inhibition [22]: Active
5 | CCNCc1cc(C)cc(Nc2nc3cc(F)c(F)cc3n2Cc2ccc(C(F)(F)F)cc2)c1O | 0.5 | 94% | 130 nM | 93% | – | 24% | 7.84 | 2040 nM | 77% | 99% | 86% | 260 nM | 210 nM | 0% | 16 µM (≈ 7.85 µg/mL) | – | 2330 nM | –
6 | COc1cc2c(c(OC)c1OC)-c1ccc(OC)c(=O)cc1[C@@H](NC(C)=O)CC2 [COLCHICINE] | – | – | – | – | – | – | – | – | – | – | – | – | – | – | – | 10000 nM | – | –
7 | CCCSc1ccc2[nH]c(NC(=O)OC)nc2c1 [ALBENDAZOLE] | – | – | – | – | – | – | – | – | – | – | – | – | – | – | – | 30000 nM | – | –
8 | COC(=O)Nc1nc2cc(C(=O)c3ccccc3)ccc2[nH]1 [MEBENDAZOLE] | – | – | – | – | – | – | – | – | – | – | – | – | – | – | – | 200000 nM | – | –
9 | CCNCc1cc(Cl)cc(Nc2nc3ccccc3n2Cc2ccc(C(F)(F)F)cc2)c1O | 0.39 | 91% | 110 nM | 73% | <40% | 8% | 121 | 33800 nM | 66% | 94% | 66% | 280 nM | 430 nM | 0% | 12 µM (≈ 5.7 µg/mL) | – | > 5000 nM | Activity [18]: inactive; IC50 [20]: 33300 nM
10 | CCN(CC)Cc1cc(Cl)cc(Nc2nc3ccccc3n2Cc2ccc(C(F)(F)F)cc2)c1O | 0.33 | 89% | 50 nM | – | – | 10% | > 333 | > 50000 nM | – | – | 69% | 150 nM | 56 nM | 2% | – | – | 1900 nM | –
11 | CCN(CC)Cc1cc(F)cc(Nc2nc3ccccc3n2Cc2ccc(C(F)(F)F)cc2)c1O | 1.12 | 90% | 190 nM | – | – | 10% | > 294 | > 50000 nM | – | – | 74% | 170 nM | 97 nM | 0% | – | – | > 5000 nM | –
